From PubChem BioAssay
GPR7 antagonist: blocks human GPR7 receptor signaling; P48145; GPR7-expressing cells, fluorescence antagonist assay; inhibition, % at 4.4 µM; 290,000 tested, 1.1% active; AID 1861; in the data active = inhibition above about 16%, passing the limit was not always enough;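 note: cells stimulated with the agonist NPW; 0% = agonist with vehicle and 100% = vehicle without agonist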
OX1R antag-1: antagonists of human orexin 1 receptor. CHO/OX1R cells, Fluo-8 calcium fluorescence, orexin A. AID 434989. 330,000 tested, 0.43% active. inhibition, % at 5 µM;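 active = inhibition above its plate's threshold, mean inhibition of all tested compounds on the plate plus 3 SD, cut at about 37% in these data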;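 note: 0% = orexin A challenge wells and 100% = SB-334867-A antagonist wells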
CHO parental Ca: counter-screen for OX1R antagonists: effect in parental CHO cells; AID 463079; parental CHO-K1, ATP-induced calcium, Fluo-8 fluorescence; inhibition, % at 5.6 µM; 330,000 tested, 0.63% active;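 active = inhibition above that plate's mean sample inhibition plus 3 SD, cut at about 26% in these data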;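 note: 0% = ATP-challenged DMSO wells and 100% = DMSO wells without ATP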
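Material: parental CHO cells / Compound: single nominal dose of 5.6 µM per compound / Signal: Fluo-8 fluorescence / Replicates: singlicate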
OX1R antag-2: OX1R (human) antagonism | inhibition, % at 6.6 µM | O43613 | 330,000 tested, 1.8% active | OX1R-expressing cells, FRET antagonist read-out; in the data active = inhibition mostly above about 38%, no sharp cut-off; inactive = mostly below about 40%;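 note: 0% = agonist challenge alone and 100% = reference antagonist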
TRPN1 ag: zebrafish TRPN1 (NompC) channel agonism | HEK293 zebrafish TRPN1-YFP, Fluo-8 calcium fluorescence; 100% = response to 87 µM carbachol | activation, % at 3 µM | 220,000 tested, 0.18% active;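 active = activation above its plate's cutoff, the mean activation of test wells on that plate plus 3 SD, cut at about 19% in these data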;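 note: 0% = DMSO alone and 100% = 87 µM carbachol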
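Material: zebrafish TRPN1-YFP in HEK293 cells. Doses: one dose of 3 µM, 0.3% DMSO. Incubation: dye 1 h 37 °C plus 30 min RT. Measured by: intracellular calcium fluorescence with Fluo-8.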
TRPML3 agonist: agonists of human TRPML3 channel; AID 1448; 220,000 tested, 0.29% active; HEK293 TRPML3-YFP, Fluo-8 calcium fluorescence; 100% = the carbachol control signal; activation, % at 3 µM;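 active = activation above its plate's cutoff, the mean activation of the plate's test wells plus 3 SD, cut at about 12% in these data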;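 note: 0% = DMSO only wells and 100% = carbachol wells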
Target sequence (Q8TDD5 whole entry, looked up): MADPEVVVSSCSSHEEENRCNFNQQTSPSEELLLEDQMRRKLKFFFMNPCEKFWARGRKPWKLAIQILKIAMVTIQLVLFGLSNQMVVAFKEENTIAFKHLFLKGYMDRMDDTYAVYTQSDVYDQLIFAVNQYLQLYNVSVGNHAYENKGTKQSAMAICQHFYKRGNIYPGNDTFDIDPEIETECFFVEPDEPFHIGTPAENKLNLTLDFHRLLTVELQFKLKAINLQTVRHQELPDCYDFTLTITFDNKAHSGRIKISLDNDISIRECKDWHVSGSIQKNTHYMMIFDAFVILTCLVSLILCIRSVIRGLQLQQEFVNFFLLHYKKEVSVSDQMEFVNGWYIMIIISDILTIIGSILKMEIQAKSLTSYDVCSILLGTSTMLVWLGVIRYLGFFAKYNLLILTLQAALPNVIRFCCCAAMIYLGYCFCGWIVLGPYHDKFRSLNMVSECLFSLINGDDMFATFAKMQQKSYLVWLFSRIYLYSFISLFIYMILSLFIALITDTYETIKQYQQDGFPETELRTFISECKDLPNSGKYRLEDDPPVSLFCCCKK
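Test system: TRPML3-YFP stable HEK293 cells. Doses: single point at 3 µM. Incubation: dye loading 1 h 37 °C then 30 min ambient, 125 s read. Signal: Fluo-8 calcium dye fluorescence, ex 470-495, em 515-575 nm. Measure: percent activation from peak-to-basal fluorescence ratio, scaled between DMSO and carbachol.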
An asterisk follows results filed as active; / = no result shown. The list is not random: actives were taken first. Their share in the collection is about 3.2%.

SMILES | GPR7 antagonist | OX1R antag-1 | CHO parental Ca | OX1R antag-2 | TRPN1 ag | TRPML3 agonist
O=C(CSc1ncccn1)N/N=C/c1cccc([N+](=O)[O-])c1 | -2.4 | -9.5 | 8.3 | 71.8* | -0.7 | 0.2
CCC(=O)N1CCCC(C(=O)c2ccc(-c3ccccc3)cc2)C1 (centres undefined) | -17.8 | -23.7 | -5.5 | 1.8 | / | /
O=C(N/N=C/c1ccc2nccnc2c1)c1ccncc1 | 7.6 | -4.5 | -6.9 | 55.0* | 0.3 | -0.2
COCCCNc1nc2nonc2nc1N1CCC(C(C)N2CCOCC2)CC1 (centres undefined) | -4.3 | -12.4 | -10.2 | 36.5 | 0.1 | 0.2
Cc1cc(C(=O)Nc2ccc(N3CCCC3)c(Cl)c2)ccc1[N+](=O)[O-] | -3.1 | 2.7 | -2.4 | 55.3* | 1.7 | 0.2
Cc1noc(C)c1CSCC(=O)N(C)CC(=O)Nc1ccccc1Br | / | -19.1 | -8.4 | 8.0 | / | /
C=CCc1cccc(/C=N/NC(=O)C(=O)Nc2ccc(C)cc2)c1O | -7.2 | -15.7 | -13.5 | 48.8* | 0.9 | 0.7
CCN1C(=O)C(NC(C)=O)c2cc(Br)ccc21 (centres undefined) | 26.7 | -23.0 | -15.2 | 35.6 | 1.6 | -0.1
COC(=O)C(Cc1ccc(OC(=O)c2ccc(Cl)cc2)cc1)N1Cc2ccccc2C1=O (centres undefined) | -14.6 | 41.3* | 52.7* | 22.9 | 5.2 | 1.0
Cc1ccc(S(=O)(=O)Nc2ccc(NC(=O)c3c(F)c(F)c(F)c(F)c3F)cc2)cc1 | 77.6* | 69.1* | 43.8* | -6.0 | 26.5* | 5.1
O=S(=O)(c1cccs1)N1CCN(CCOc2ccc(Cl)cc2)CC1 | / | 2.1 | -4.1 | 11.3 | / | /
CC(=O)c1cccc(NC(=S)N2CCN(S(=O)(=O)c3ccccc3)CC2)c1 | 7.3 | / | / | / | / | /
O=c1[nH]ncc(NCc2ccc(Cl)cc2)c1Cl | -12.7 | -8.1 | -3.2 | 7.0 | 0.5 | 0.7
COc1ccc(C/C(N)=N/OC(=O)C(c2ccccc2)c2ccccc2)cc1OC | -12.1 | 53.8* | -9.4 | 21.4 | -0.3 | 0.0
CC(=O)C1C(=O)c2c(cccc2[N+](=O)[O-])C1=Nc1ccc(S(N)(=O)=O)cc1 (centres undefined) | -5.3 | -4.4 | -13.2 | 32.1 | 1.6 | 0.8
CCCCn1c(N)c(N(CC(C)C)C(=O)C2CCCN(C(=O)c3ccc(Cl)cc3)C2)c(=O)[nH]c1=O (centres undefined) | / | -5.7 | -19.4 | 7.0 | / | /
CC1CCCCN1CCNC(=O)CN1C(=O)CSc2ccc(S(=O)(=O)N3CCCCC3)cc21 (centres undefined) | -9.2 | -5.6 | -12.8 | -0.4 | / | /
COc1ccc(S(=O)(=O)NCCCn2ccnc2)cc1Cl | -14.3 | -21.6 | -3.5 | 12.8 | / | /
Oc1c(Br)cc(Br)c(/C=N/n2c(-c3ccccc3)n[nH]c2=S)c1Br | 6.5 | 3.0 | -2.5 | 71.1* | / | /
O=C(NC(=S)NCc1ccco1)c1ccccc1[N+](=O)[O-] | -4.8 | -23.3 | -10.0 | 5.5 | / | /
O=c1[nH]c(=O)c2nnc(N/N=C/c3ccccc3F)nc2[nH]1 | -10.3 | -1.4 | -3.6 | 38.2 | 1.6 | 0.6
CCCCOc1ccc(S(=O)(=O)NNC(=O)c2cc3ccccc3o2)cc1 | -9.4 | -30.9 | -26.6 | 9.0 | -0.8 | -0.1
COc1ccc(OC)c(NC(=O)c2cnc(Nc3ccccc3OC)c3ccccc23)c1 | -21.6 | 18.1 | -33.6 | 68.1* | -1.3 | -0.4
O=[N+]([O-])c1ccc(C[n+]2cccc3c4ccccc4ccc32)cc1 | -16.3 | -6.1 | -2.2 | 48.8* | 0.2 | 0.5
O=C(CSC1=NCCS1)NC(c1ccccc1)c1ccccc1 | -0.5 | -8.8 | -21.5 | 18.8 | -0.1 | 0.4
SMILES | GPR7 antagonist | OX1R antag-1 | CHO parental Ca | OX1R antag-2 | TRPN1 ag | TRPML3 agonist
CCOc1ccc(S(=O)(=O)N2CCOCC2)c2ccccc12 | 9.9 | -22.9 | -17.9 | 23.3 | / | /
O=C(N/N=C/c1cccnc1)c1cc(-c2cccs2)nc2ccccc12 | -1.6 | -27.2 | -32.9 | 23.7 | 1.5 | 1.1
COC(=O)c1cc(C(=O)NNC(=O)c2ccc3c(c2)OCO3)cc([N+](=O)[O-])c1 | / | -21.6 | -11.5 | 54.2* | / | /
N#Cc1cc(C(=O)c2ccccc2O)cn(-c2nccs2)c1=O | 12.9 | 39.9 | 30.8 | 8.5 | 47.0* | 33.6*
Cc1ccc(S(=O)(=O)N2CCOCC2)cc1NC(=O)COC(=O)CCC(=O)c1cccs1 | 18.8* | -14.1 | -4.4 | 8.7 | 1.8 | -0.2
CN(C)c1ccc(C(=O)Nc2nc3c(s2)CCCC3)cc1 | -16.2 | -10.6 | -0.7 | 52.0* | 1.6 | 2.2
Cc1ccc(C(=O)NC2CCCc3c2cnn3-c2ccc(F)cc2F)cn1 (centres undefined) | 4.6 | 11.8 | 38.3* | 5.8 | / | /
CNC(=O)c1c(NC(=O)c2nc3ccccc3s2)sc2c1CCC2 | -1.2 | -8.0 | -6.2 | 44.0* | 1.1 | 0.5
CN(C)c1ncc(S(=O)(=O)c2ccc(Cl)cc2)c(-c2ccc(Cl)cc2Cl)n1 | -22.3 | -15.4 | -3.0 | 11.0 | -0.1 | 1.4
O=C(Cc1ccc([N+](=O)[O-])cc1)NNC(=O)c1ccc2c(c1)OCO2 | -8.9 | / | / | / | / | /
CCOC(=O)N1CCN(Cc2cn[nH]c2-c2cccc3ccccc23)CC1 | -0.9 | -22.6 | -17.5 | 7.2 | -0.8 | 0.0
CCOC(=O)N/N=C(\C)c1ccc(C)c([N+](=O)[O-])c1 | -2.4 | -15.3 | -4.0 | 11.8 | -1.1 | 0.7
CC(C)(C)c1ccc(Cn2c(=N)n(CC(O)c3ccco3)c3ccccc32)cc1 (centres undefined) | 23.6* | -15.9 | 2.8 | -11.8 | 5.0 | 1.4
CCCCCc1nnc(NC(=O)CN2C(=O)C3CCCCC3C2=O)s1 (centres undefined) | -14.8 | -18.8 | -22.6 | 1.4 | / | /
CSc1nc2ccc(NC(=O)NC(=O)c3c(F)cccc3F)cc2s1 | 18.9* | -24.4 | -7.7 | 16.7 | -0.1 | -0.3
Cc1cc(S(=O)(=O)N2CCCOC2CNC(=O)C(=O)NCCc2ccco2)ccc1F (centres undefined) | -7.1 | 11.0 | -17.6 | 61.5* | / | /
Cc1cc(C)nc(SCc2nc(N)nc(-c3ccccc3O)n2)n1 | 14.8 | 11.9 | -13.0 | 55.1* | -0.2 | -0.5
c1ccc(CNc2nc(-c3cccs3)nc3ccccc23)nc1 | -3.2 | -1.4 | -17.3 | 53.6* | -1.7 | -0.4
O=C(c1cccc(F)c1)N1CCCC(C(=O)N2CCCCCC2)C1 (centres undefined) | -6.0 | -13.6 | -16.1 | -9.3 | / | /
Cc1ccc(NC(=O)C2CC2C)c(Cl)c1 (centres undefined) | -16.3 | -6.1 | 7.4 | -2.6 | -2.5 | 0.1
O=C(NC1CCSc2ccccc21)c1ccccc1Br (centres undefined) | -11.7 | -5.7 | 0.7 | 3.4 | / | /
Cc1ccc(OC(=O)CCNC(=O)c2ccccc2Cl)c(Br)c1 | / | -12.5 | -11.9 | 1.1 | / | /
O=C(O)c1ccccc1NCc1ccco1 | -11.2 | -5.9 | -1.5 | 5.6 | 1.2 | 0.5
CC(=O)NS(=O)(=O)c1ccc(Nc2ccc([N+](=O)[O-])c3nonc23)cc1 | 1.6 | -8.0 | 3.3 | 75.8* | 3.3 | 2.5
Cn1nccc1C(=O)NC1CCCc2c1cnn2-c1ccc(C(C)(C)C)cc1 (centres undefined) | 12.9 | 22.2 | 55.6* | 48.7* | / | /
N=c1oc2cc(O)ccc2cc1C(=O)Nc1ccc(F)cc1 | 2.6 | -13.2 | -3.4 | 3.5 | / | /
